According to ChEMBL document CHEMBL1949556, “Design and synthesis of boronic acid inhibitors of endothelial lipase” (Bioorg Med Chem Lett, 2012):

Legend:
Lipoprotein lipase [1] = target: T1, Lipoprotein lipase (Homo sapiens, UniProt P06858); assay: Inhibition of human lipoprotein lipase expressed in HEK293 cells using bis-BD-PC and mono-BD-TG as substrate incubated for 10 mins prior to substrate addition by micelle assay
T1 sequence (P06858 whole entry): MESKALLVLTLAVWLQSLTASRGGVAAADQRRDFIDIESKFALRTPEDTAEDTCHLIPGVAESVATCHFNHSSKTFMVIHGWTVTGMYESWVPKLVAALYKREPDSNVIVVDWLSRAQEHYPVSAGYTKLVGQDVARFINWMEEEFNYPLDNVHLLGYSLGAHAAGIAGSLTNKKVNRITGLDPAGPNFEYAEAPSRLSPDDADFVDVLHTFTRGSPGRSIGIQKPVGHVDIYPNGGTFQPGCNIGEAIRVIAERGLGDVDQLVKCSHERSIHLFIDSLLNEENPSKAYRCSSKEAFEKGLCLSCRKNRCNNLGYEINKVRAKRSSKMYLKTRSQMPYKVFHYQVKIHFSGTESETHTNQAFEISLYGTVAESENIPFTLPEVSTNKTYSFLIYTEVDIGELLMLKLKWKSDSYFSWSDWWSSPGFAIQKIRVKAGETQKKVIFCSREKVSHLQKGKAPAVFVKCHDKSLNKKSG
Summary of the method: (§1)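 Detergent micelle system, which removes interfacial catalysis and gives direct access to the active site; IC50 taken as mean of two independent experiments, each run in duplicate.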

Lipoprotein lipase [2] = target: T1, Lipoprotein lipase; assay: Inhibition of human lipoprotein lipase expressed using recombinant adenovirus using glycerol-tri[9,10(n)-3H]oleate after 1 hr by vesicle assay
Summary of the method: (§2)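 Vesicle (interfacial catalysis) substrate system; IC50 taken as mean of two independent experiments, each run in duplicate.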

Endothelial lipase [3] = target: T2, Endothelial lipase (Homo sapiens, UniProt Q9Y5X9); assay: Inhibition of human endothelial lipase expressed using recombinant adenovirus using glycerol-tri[9,10(n)-3H]oleate after 1 hr by vesicle assay; summary of the method: as §2
T2 sequence (Q9Y5X9 whole entry): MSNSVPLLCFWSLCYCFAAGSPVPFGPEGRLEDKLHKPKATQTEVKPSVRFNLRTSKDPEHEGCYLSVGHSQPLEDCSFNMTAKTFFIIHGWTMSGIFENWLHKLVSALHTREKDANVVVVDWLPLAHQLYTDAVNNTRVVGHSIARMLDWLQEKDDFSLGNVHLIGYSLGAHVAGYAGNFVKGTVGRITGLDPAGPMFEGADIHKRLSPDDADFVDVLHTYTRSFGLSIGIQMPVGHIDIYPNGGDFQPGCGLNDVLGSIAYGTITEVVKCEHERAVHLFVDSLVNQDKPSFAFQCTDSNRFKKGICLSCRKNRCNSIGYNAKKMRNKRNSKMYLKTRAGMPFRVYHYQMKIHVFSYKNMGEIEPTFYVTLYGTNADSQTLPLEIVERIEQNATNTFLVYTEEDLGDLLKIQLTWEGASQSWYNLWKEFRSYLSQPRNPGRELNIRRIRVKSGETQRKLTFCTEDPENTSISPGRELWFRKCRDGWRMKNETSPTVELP

Homo sapiens [4] = organism: Homo sapiens; assay: Selectivity ratio of IC50 for human lipoprotein lipase by micelle assay to IC50 for human endothelial lipase by micelle assay
Summary of the method: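 Ratio of lipoprotein lipase IC50 to endothelial lipase IC50, both from micelle assays; unitless.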

Endothelial lipase [5] = target: T2, Endothelial lipase; assay: Inhibition of human endothelial lipase overexpressed in HUVEC cells using bis-BD-PC and mono-BD-TG as substrate incubated for 10 mins prior to substrate addition by micelle assay; type: cell-based; summary of the method: as §1
Homo sapiens [6] = organism: Homo sapiens; assay: Selectivity ratio of IC50 for human lipoprotein lipase to IC50 for human endothelial lipase by vesicle assay
Summary of the method: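 Ratio of lipoprotein lipase IC50 to endothelial lipase IC50, both from vesicle assays; unitless.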

[7] = target: T3, Lipoprotein lipase (Homo sapiens) (UniProt P06858); assay: Inhibition of human lipoprotein lipase expressed using recombinant adenovirus using glycerol-tri[9,10(n)-3H]oleate at 50 uM after 1 hr by vesicle assay
T3 sequence (whole entry): T1 sequence (P06858 whole entry)
Summary of the method: (§3)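 Vesicle-based substrate system with the test agent at a single 50 μM concentration; percent inhibition of lipase activity reported.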

[8] = target: T4, Endothelial lipase (Homo sapiens) (UniProt Q9Y5X9); assay: Inhibition of human endothelial lipase expressed using recombinant adenovirus using glycerol-tri[9,10(n)-3H]oleate at 50 uM after 1 hr by vesicle assay; summary of the method: as §3
T4 sequence (whole entry): T2 sequence (Q9Y5X9 whole entry)

Row | Compound | IC50 (Lipoprotein lipase [1]) | IC50 (Lipoprotein lipase [2]) | IC50 (Endothelial lipase [3]) | Ratio IC50 (Homo sapiens [4]) | IC50 (Endothelial lipase [5]) | Ratio IC50 (Homo sapiens [6]) | inhibition [7] | inhibition [8]
1 | CC1(C)OB(c2ccc(-c3ccco3)cc2)OC1(C)C | 35 µM | 9.6 µM | 1.9 µM | 27 | 1.3 µM | 5 |  | 
2 | CC1(C)OB(c2ccc(-c3ccccc3)cc2)OC1(C)C | 12 µM | 4.4 µM | 1 µM | 12 | 1 µM | 4.4 |  | 
3 | CCCCCCCCCCCc1ccc(B2OC(C)(C)C(C)(C)O2)cc1 | 15 µM | > 50 µM | 4.5 µM | 11 | 1.4 µM |  |  | 
4 | CCCCCCCc1ccc(B(O)O)cc1 | 9 µM | 30 µM | 1.7 µM | 28 | 0.32 µM | 18 |  | 
5 | CC1(C)OB(c2ccc(-c3ccc(F)cc3)cc2)OC1(C)C | 33 µM | 55 µM | 1.6 µM | 30 | 1.1 µM | 34 |  | 
6 | CC1(C)OB(c2ccc(-c3ccc4ccccc4c3)cc2)OC1(C)C | 15 µM | 22 µM | 2 µM | 8.8 | 1.7 µM | 11 |  | 
7 | CCCCCCCCCCCCCCCB(O)O |  |  |  |  |  |  | 63% | 90%
8 | CCCCCc1ccc(B(O)O)cc1 | 3.8 µM | 15 µM | 1 µM | 8 | 0.47 µM | 15 |  | 
9 | CCCCCCCCCCCc1ccc(B(O)O)cc1 | 1.5 µM | 50 µM | 2 µM | 7.5 | 0.2 µM | 25 |  | 
10 | CCc1ccc(B(O)O)cc1 | 20 µM | 9 µM |  | 1 | 19 µM | 0.3 |  | 
11 | CCCCCCCCCc1ccc(B2OC(C)(C)C(C)(C)O2)cc1 | 15 µM | 50 µM | 2.5 µM | 15 | 1 µM | 20 |  | 
12 | CCCCCc1ccc(B2OC(C)(C)C(C)(C)O2)cc1 | 21 µM | 50 µM | 2.6 µM | 19 | 1.1 µM | 19 |  | 
13 | CC1(C)OB(c2ccc(-c3cccs3)cc2)OC1(C)C | 40 µM | 7 µM | 1.9 µM | 25 | 1.6 µM | 3.7 |  | 
14 | CCCCCCCCCCCCCCCC(=O)CCl |  |  |  |  |  |  | -10% | 10%
15 | CCCCCc1cccc(B(O)O)c1 | 85 µM | 50 µM | 12.8 µM | 3.8 | 22 µM | 4 |  | 
16 | CCCCCc1cccc(B2OC(C)(C)C(C)(C)O2)c1 | 100 µM | 45 µM | 4.2 µM | 2.8 | 35 µM | 11 |  | 
17 | CC1(C)OB(c2ccc(-c3ccoc3)cc2)OC1(C)C | 33 µM | 15 µM | 2.8 µM | 11 | 2.9 µM | 5.4 |  | 
18 | CCCCCCCc1ccc(B2OC(C)(C)C(C)(C)O2)cc1 | 19 µM | 55 µM | 3.5 µM | 17 | 1.1 µM | 16 |  | 
19 | CCCCCCCCCCCCCCCC=O |  |  |  |  |  |  | -1% | 7%
20 | CCCCCCCCCCCCCCCC(=O)C=[N+]=[N-] |  |  |  |  |  |  | 20% | 
21 | CCCCCCCCCCCCCCCC#N |  |  |  |  |  |  | 14% | 4%
22 | CCCc1ccc(B2OC(C)(C)C(C)(C)O2)cc1 | 25 µM | 25 µM | 5 µM | 4.1 | 6 µM | 5 |  | 
23 | CCCCCCCCCc1ccccc1B(O)O | > 500 µM | > 50 µM | 50 µM | > 50 | 11 µM |  |  | 
24 | Cc1ccc(B(O)O)cc1 [TOLYL BORONIC ACID] | 25 µM | 9 µM |  | 1.1 | 22 µM | 0.5 |  | 
25 | CCCCCCCCCc1ccc(B(O)O)cc1 | 1.4 µM | 42 µM | 1 µM | 14 | 0.1 µM | 42 |  | 
26 | CCCCCCCCCCCCCCCC(=O)C(F)(F)F |  |  |  |  |  |  | 14% | 56%
27 | CCCc1ccc(B(O)O)cc1 | 12.5 µM | 8 µM | 2 µM | 3.1 | 4 µM | 4 |  | 
28 | CC1(C)OB(c2ccc(-c3ccsc3)cc2)OC1(C)C | 36 µM | 13 µM | 1.3 µM | 12 | 3.1 µM | 10 |  | 
29 | CCCCCCCCCc1cccc(B(O)O)c1 | 95 µM | > 50 µM | 2.8 µM | 19 | 5 µM | > 20 |  | 
